The source of these data is ChEMBL document CHEMBL1146021, “Calcium channel antagonists discovered by a multidisciplinary approach” (J Med Chem, 2006).

Activity calls are given as the source filed them.

For assay [1], the species on record is Cavia porcellus. In words: Negative inotropic activity in guinea pig left atrium. The format is functional. The note with it: Cardiac atrium. A digest of the protocol: (§1)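 Guinea-pig left atria driven at 1 Hz (0.6-0.8 ms pulses, about 50% threshold voltage) in PSS, 35 °C, pH 7.4, 95% O2/5% CO2. Isometric tension recorded. Cumulative concentrations 0.01-100 μM in DMSO (≤0.3%), each to steady state. Percent decrease in developed tension, n = 4-6. EC50 by Probit analysis.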

The species named for assay [2] is Cavia porcellus. In words: Negative inotropic activity in guinea pig left atrium at 500 uM. It is filed as functional, Cardiac atrium.
For assay [3], the species on record is Cavia porcellus. In words: Negative chronotropic activity in guinea pig right atrium at 10 uM. The format is functional, Cardiac atrium. The procedure, abridged: (§2)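 Spontaneously beating guinea-pig right atria in PSS, 35 °C, pH 7.4, 95% O2/5% CO2. Cumulative concentrations 0.01-100 μM in DMSO (≤0.3% in bath), each to steady state. Rate decrease taken as percent of control (pretreatment 170-195 beats/min), n = 6-8. EC30 by Probit analysis.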

The species named for assay [4] is Cavia porcellus. In words: Vasorelaxant activity assessed as inhibition of calcium-induced contraction of potassium ion-depolarized guinea pig aortic strips at 100 uM. Also noted: scale not given: the % may be the effect or the level left. It is filed as functional, Aorta. A digest of the protocol:
(§3)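 Helicoidal guinea-pig aortic strips in aerated PSS at 35 °C, contracted with 80 mM KCl (K+ substituted for Na+). At plateau (about 45 min), compounds added cumulatively at 0.1-500 μM in DMSO vehicle. Relaxation measured isometrically. IC50 by Probit analysis, n = 6-8.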

For assay [5], the species on record is Cavia porcellus. In words: Negative chronotropic activity in guinea pig right atrium at 50 uM. It is filed as functional, Cardiac atrium. The procedure, abridged: as §2
Assay [6] is filed under the species Cavia porcellus. In words: Negative inotropic activity in guinea pig left atrium at 50 uM. It is filed as functional, Cardiac atrium. The procedure, abridged: as §1
The species named for assay [7] is Cavia porcellus. In words: Negative inotropic activity in guinea pig left atrium at 5 uM. The format is functional, Cardiac atrium. The procedure, abridged: as §1
For assay [8], the species on record is Cavia porcellus. In words: Negative chronotropic activity in guinea pig right atrium at 5 uM. The format is functional, Cardiac atrium. A digest of the protocol: as §2
The species entered for assay [9] is Cavia porcellus. In words: Negative inotropic activity in guinea pig left atrium at 100 uM. The format is functional, Cardiac atrium. The note with it: in the assay text read “50 uM” for “100 uM”. A digest of the protocol:
as §1

The species entered for assay [10] is Cavia porcellus. In words: Negative chronotropic activity in guinea pig right atrium. It is filed as functional. The settings on record: Cardiac atrium. The procedure, abridged: as §2
The species entered for assay [11] is Cavia porcellus. In words: Antagonist activity against calcium channel assessed as inhibition of calcium-induced contraction of potassium ion-depolarized guinea pig ileum longitudinal smooth muscle at 50 uM. The arrangement: scale not given: the % may be the effect or the level left. It is filed as functional. The procedure, abridged: (§4)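 Guinea-pig ileum longitudinal smooth muscle segments (2 cm) held at 300-400 mg resting tension, 37 °C, in oxygenated (100% O2) Hepes-buffered PSS at pH 7.4. Isometric contraction recorded. Inhibition expressed as percentage of control. Probit log concentration–response analysis, n = 6-8.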

Assay [12] is filed under the species Cavia porcellus. In words: Antagonist activity against calcium channel assessed as inhibition of calcium-induced contraction of potassium ion-depolarized guinea pig ileum longitudinal smooth muscle. It is filed as functional. The procedure, abridged: as §4
The species named for assay [13] is Cavia porcellus. In words: Antagonist activity against calcium channel assessed as inhibition of carbachol-induced tonic contraction of guinea pig ileum longitudinal smooth muscle. It is filed as functional. The procedure, abridged:
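Guinea-pig ileum longitudinal smooth muscle segments (2 cm), 300-400 mg resting tension, 37 °C, oxygenated Hepes-buffered PSS at pH 7.4, equilibrated 1 h. Two control carbachol curves run 30 min apart. Test agent (10 μM) added 30 min before the carbachol curve. Isometric inhibition expressed as percent of control.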

Assay [14] deals with Voltage-dependent L-type calcium channel subunit alpha-1C (Rattus norvegicus, UniProt P22002). In words: Inhibition of [3H]diltiazem binding to Sprague-Dawley rat cardiomyocytes. The procedure, abridged:
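Cardiomyocytes from male Sprague-Dawley rats, isolated by Langendorff perfusion and stored frozen (200 μg per tube). Incubated with 5 nM [3H]diltiazem and test ligand (0.1 nM-100 μM) in 50 mM Tris pH 7.4, 25 °C, 90 min. Bound ligand separated by filtration. Nonspecific binding with 100 μM diltiazem. Triplicates. pIC50 from sigmoidal fit; Ki by Cheng-Prusoff.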

The species named for assay [15] is Cavia porcellus. In words: Negative inotropic activity in guinea pig left ventricular papillary muscle at 50 uM. The format is functional, Muscle tissue.
The species named for assay [16] is Cavia porcellus. In words: Negative inotropic activity in guinea pig left ventricular papillary muscle. The format is functional. The settings on record: Muscle tissue.
The species named for assay [17] is Cavia porcellus. In words: Cardiac activity in guinea pig heart measured as decrease in left ventricular pressure at 1 uM relative to control. The format is functional. The arrangement: scale not given: the % may be the effect or the level left. A digest of the protocol: (§5)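 Langendorff-perfused isolated hearts from female guinea-pigs (300-400 g). Compounds given cumulatively at 0.001-1 μM, each step held to steady state (about 30 min). Read-outs: surface ECG (PR interval, heart rate), intraventricular balloon +(dP/dt)max and coronary perfusion pressure. Results given as percent change from basal at 1 μM, mean ± SEM.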

The species named for assay [18] is Cavia porcellus. In words: Cardiac activity in guinea pig heart measured as decrease in heart rate at 1 uM by ECG relative to control. It is filed as functional. Also noted: scale not given: the % may be the effect or the level left. A digest of the protocol: as §5
The species entered for assay [19] is Cavia porcellus. In words: Cardiac activity in guinea pig heart measured as decrease in coronary perfusion pressure at 1 uM relative to control. It is filed as functional. Also noted: scale not given: the % may be the effect or the level left. A digest of the protocol:
as §5

For assay [20], the species on record is Cavia porcellus. In words: Cardiac activity in guinea pig heart measured as prolongation of atrioventricular conduction time at 1 uM relative to control. The format is functional. The procedure, abridged: as §5
The species named for assay [21] is Cavia porcellus. In words: Negative inotropic activity in guinea pig left atrium at 10 uM. It is filed as functional, Cardiac atrium. A digest of the protocol: as §1
The species entered for assay [22] is Cavia porcellus. In words: Vasorelaxant activity assessed as inhibition of calcium-induced contraction of potassium ion-depolarized guinea pig aortic strips. It is filed as functional. The settings on record: Aorta. A digest of the protocol:
as §3

The species named for assay [23] is Cavia porcellus. In words: Negative inotropic activity in guinea pig left atrium at 1 uM. It is filed as functional, Cardiac atrium. A digest of the protocol: as §1
For assay [24], the species on record is Cavia porcellus. In words: Negative chronotropic activity in guinea pig right atrium at 100 uM. The format is functional, Cardiac atrium. The settings on record: in the assay text read “50 uM” for “100 uM”. The procedure, abridged:
as §2

The species entered for assay [25] is Cavia porcellus. In words: Antagonist activity against calcium channel assessed as inhibition of calcium-induced contraction of potassium ion-depolarized guinea pig ileum longitudinal smooth muscle at 100 uM. It is filed as functional. Also noted: scale not given: the % may be the effect or the level left. The procedure, abridged:
as §4

The species entered for assay [26] is Cavia porcellus. In words: Negative inotropic activity in guinea pig left ventricular papillary muscle at 500 uM. It is filed as functional, Muscle tissue.
The species entered for assay [27] is Cavia porcellus. In words: Vasorelaxant activity assessed as inhibition of calcium-induced contraction of potassium ion-depolarized guinea pig aortic strips at 50 uM. The format is functional, Aorta. The arrangement: scale not given: the % may be the effect or the level left. The procedure, abridged: as §3

Sequence of Voltage-dependent L-type calcium channel subunit alpha-1C (P22002 whole entry, the tested form may be a part): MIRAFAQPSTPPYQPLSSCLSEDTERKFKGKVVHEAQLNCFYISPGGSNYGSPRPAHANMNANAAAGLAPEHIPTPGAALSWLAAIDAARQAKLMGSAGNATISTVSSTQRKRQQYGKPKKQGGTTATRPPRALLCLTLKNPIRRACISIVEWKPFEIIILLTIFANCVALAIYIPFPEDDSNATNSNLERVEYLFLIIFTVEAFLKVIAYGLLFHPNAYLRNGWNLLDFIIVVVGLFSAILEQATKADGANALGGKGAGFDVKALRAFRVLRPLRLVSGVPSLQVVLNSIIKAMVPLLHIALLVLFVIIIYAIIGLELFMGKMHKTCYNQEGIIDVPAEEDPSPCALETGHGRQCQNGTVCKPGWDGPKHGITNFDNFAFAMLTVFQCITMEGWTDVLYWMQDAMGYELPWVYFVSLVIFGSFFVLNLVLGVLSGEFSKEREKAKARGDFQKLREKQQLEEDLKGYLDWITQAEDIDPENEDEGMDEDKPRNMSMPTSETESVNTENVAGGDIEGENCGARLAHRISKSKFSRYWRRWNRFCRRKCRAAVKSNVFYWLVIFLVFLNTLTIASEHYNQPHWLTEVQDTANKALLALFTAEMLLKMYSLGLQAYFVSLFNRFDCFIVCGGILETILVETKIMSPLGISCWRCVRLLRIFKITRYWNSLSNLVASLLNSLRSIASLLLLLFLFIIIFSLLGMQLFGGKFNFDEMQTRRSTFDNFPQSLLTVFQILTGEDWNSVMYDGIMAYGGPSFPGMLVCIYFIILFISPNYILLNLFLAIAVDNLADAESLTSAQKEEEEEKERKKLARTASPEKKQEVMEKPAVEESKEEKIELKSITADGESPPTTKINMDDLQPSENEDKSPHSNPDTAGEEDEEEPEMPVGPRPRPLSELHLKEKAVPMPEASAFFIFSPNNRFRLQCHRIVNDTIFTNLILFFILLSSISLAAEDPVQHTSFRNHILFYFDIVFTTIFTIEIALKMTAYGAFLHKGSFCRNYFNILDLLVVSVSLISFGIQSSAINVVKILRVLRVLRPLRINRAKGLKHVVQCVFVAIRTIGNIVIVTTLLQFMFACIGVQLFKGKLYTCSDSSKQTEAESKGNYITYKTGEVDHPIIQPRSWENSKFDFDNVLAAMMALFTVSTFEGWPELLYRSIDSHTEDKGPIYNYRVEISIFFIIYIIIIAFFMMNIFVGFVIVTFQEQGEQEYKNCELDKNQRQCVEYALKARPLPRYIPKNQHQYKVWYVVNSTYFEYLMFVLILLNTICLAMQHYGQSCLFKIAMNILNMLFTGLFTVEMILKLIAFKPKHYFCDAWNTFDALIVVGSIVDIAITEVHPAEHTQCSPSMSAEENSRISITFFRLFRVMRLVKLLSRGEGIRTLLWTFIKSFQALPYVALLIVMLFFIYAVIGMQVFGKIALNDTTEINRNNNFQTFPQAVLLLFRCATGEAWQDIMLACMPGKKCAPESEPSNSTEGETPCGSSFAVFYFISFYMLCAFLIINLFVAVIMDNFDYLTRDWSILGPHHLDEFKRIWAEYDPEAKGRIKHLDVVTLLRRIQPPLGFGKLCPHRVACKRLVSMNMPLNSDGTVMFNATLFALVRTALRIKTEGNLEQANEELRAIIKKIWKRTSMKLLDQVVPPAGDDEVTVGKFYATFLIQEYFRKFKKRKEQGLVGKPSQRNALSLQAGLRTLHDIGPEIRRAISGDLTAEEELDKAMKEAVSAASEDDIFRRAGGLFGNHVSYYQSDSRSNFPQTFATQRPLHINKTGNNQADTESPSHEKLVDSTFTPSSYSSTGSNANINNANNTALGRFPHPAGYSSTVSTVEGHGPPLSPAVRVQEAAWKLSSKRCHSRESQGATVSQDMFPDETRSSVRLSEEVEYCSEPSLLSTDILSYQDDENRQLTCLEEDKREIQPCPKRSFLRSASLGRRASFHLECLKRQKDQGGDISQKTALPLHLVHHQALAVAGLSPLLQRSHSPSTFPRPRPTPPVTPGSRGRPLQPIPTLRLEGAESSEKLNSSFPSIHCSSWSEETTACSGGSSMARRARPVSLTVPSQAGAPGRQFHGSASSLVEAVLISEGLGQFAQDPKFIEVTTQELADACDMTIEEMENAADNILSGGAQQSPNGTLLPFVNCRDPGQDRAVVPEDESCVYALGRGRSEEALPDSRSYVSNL

Regarding `COC(=O)[C@H]1SCCN1S(=O)(=O)c1ccc(Cl)cc1`, in the assay listed under Cavia porcellus [1], the EC50 was 1000 nM. Besides, the Activity was determined as 92% in the assay listed under Cavia porcellus [2], 2% in the assay listed under Cavia porcellus [3] and 29% in the assay listed under Cavia porcellus [4].
With `O=S(=O)(c1ccc(Br)cc1)N1CCCCCC1`, the Activity was 4% in the assay filed under Cavia porcellus [5], 91% in the assay listed under Cavia porcellus [6] and 33% in the assay filed under Cavia porcellus [4]. The compound further showed an EC50 in the assay listed under Cavia porcellus [1] of 360 nM.
Compound `C[C@H]1CC(=O)[C@](C)(CC(=O)c2ccc(Cl)cc2)C(=O)C1` returned an EC50 in the assay listed under Cavia porcellus [1] of 7510 nM. For the same compound, the Activity is listed as 78% in the assay listed under Cavia porcellus [6], 2% in the assay listed under Cavia porcellus [3] and 16% in the assay listed under Cavia porcellus [4].
`CCN(c1ccccc1)S(=O)(=O)c1ccc(Cl)cc1` yielded an EC50 in the assay filed under Cavia porcellus [1] of 300 nM. The Activity in the assay filed under Cavia porcellus [7] was 90%; in the assay filed under Cavia porcellus [8], 7%; in the assay listed under Cavia porcellus [4], 46%.
For the compound `C=CCN(CC=C)S(=O)(=O)c1ccc(Cl)cc1`, the Activity in the assay listed under Cavia porcellus [9] was found to be 98%; in the assay filed under Cavia porcellus [3], 6%; in the assay filed under Cavia porcellus [4], 42%. The EC50 in the assay listed under Cavia porcellus [1] worked out at 1170 nM.
As for `O=S(=O)(c1ccc(Cl)cc1)N(C1CCNCC1)C1CC1`, the Activity in the assay listed under Cavia porcellus [5] is 64%; in the assay filed under Cavia porcellus [6] it was 76%; in the assay filed under Cavia porcellus [11] it was 89%; in the assay listed under Cavia porcellus [4] it was 19%; in the assay filed under Cavia porcellus [15], 78%; in the assay listed under Cavia porcellus [17], 12%. Moreover, the results for the Activity in the assay filed under Cavia porcellus [18] and in the assay listed under Cavia porcellus [19] were 12% and 13%, respectively. Further, the EC50 in the assay filed under Cavia porcellus [1] amounted to 313 nM; in the assay listed under Cavia porcellus [12], 14.2 µM; in the assay listed under Cavia porcellus [16], 10.2 µM. In the assay listed under Cavia porcellus [10], the EC30 worked out at 0.48 µM. Besides, the IC50 in the assay listed under Cavia porcellus [13] was 34.5 µM. Moreover, the Ki in assay [14] is 3.02 µM. Moreover, the outcome in the assay listed under Cavia porcellus [20] was inactive.
`CSC1=NCCCN1S(=O)(=O)c1ccc(Cl)cc1` came in with an EC50 in the assay listed under Cavia porcellus [1] of 1330 nM. Further, the Activity in the assay filed under Cavia porcellus [21] came to 92%; in the assay filed under Cavia porcellus [3], 5%; in the assay listed under Cavia porcellus [4], 57%. Also, the IC50 in the assay filed under Cavia porcellus [22] amounted to 25.1 µM.
Regarding `CCO[C@]1(c2ccc(Br)cc2)SC=C(C)n2c1noc2=O`, the response in the assay listed under Cavia porcellus [1] was half-maximal at 70 nM (EC50). For the same compound, the Activity in the assay filed under Cavia porcellus [23] worked out at 58%; in the assay filed under Cavia porcellus [3] it was 16%; in the assay filed under Cavia porcellus [4], 11%.
Consider `CCOC1(c2ccc(Br)cc2)SC=C(C)n2c1noc2=O` (centres undefined), for which the Activity is 5% in the assay listed under Cavia porcellus [24]; 77% in the assay listed under Cavia porcellus [23]; 3% in the assay filed under Cavia porcellus [25]; 19% in the assay listed under Cavia porcellus [4]; 2% in the assay listed under Cavia porcellus [26]; 3% in the assay filed under Cavia porcellus [17]. In addition, the Activity in the assay listed under Cavia porcellus [18] worked out at 14%; in the assay filed under Cavia porcellus [19], 9%; in the assay listed under Cavia porcellus [20] it was 32%. Also, the EC50 in the assay listed under Cavia porcellus [1] came to 40 nM. In addition, in the assay filed under Cavia porcellus [13], the IC50 amounted to 40 µM.
Take `CO/N=C/c1c(Sc2ccccc2C(=O)OC)nc2sccn12`: the Activity is reported as 13% in the assay filed under Cavia porcellus [5], 63% in the assay filed under Cavia porcellus [6] and 9% in the assay filed under Cavia porcellus [27]. The compound also registered an EC50 in the assay listed under Cavia porcellus [1] of 900 nM.

The EC50 is the midpoint of the concentration-response curve. In general, EC30 refers to the concentration needed for an effect of 30%. By IC50 is commonly meant the midpoint of a concentration-inhibition curve. One may read the Ki as the dissociation constant of the complex between target and ligand, obtained from inhibition or displacement.
